Laboratory results from paper PMC7887132 (Chemistry (Weinheim an der Bergstrasse, Germany), 2020).

Experiments:
tyrosine kinases = settings: previously synthesized and tested; no reference given; cited from earlier work
c-Met = c-Met (Homo sapiens, UniProt P08581); assay: Anti-protein kinase activity, c-Met; assay type: biochemical; settings: for IC50: read-out: Anti-protein kinase activity (IC50) c-Met; for percentage of inactivated c-Met: 1 μM of compound used as inhibitor
Method in brief: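 ELISA kinase-kit format, run in duplicate. Met positive-control enzyme (10 μL of 0.1 unit/μL) goes into wells on ice, with kinase assay buffer containing the test compound. Kinase reaction buffer starts the reaction, 60 min at 30 °C. After washing, HRP-conjugated detection antibody PY-39 is added for 60 min at room temperature, then substrate reagent for 5–15 min, then stop solution. Absorbance is read at 450/540 nm within 30 min.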

Solubility in water = assay type: physicochemical
EGFR T790M /L858R = EGFR T790M /L858R (Homo sapiens, UniProt P00533, L858R/T790M); assay: Anti-protein kinase activity, EGFR T790M/L858R; assay type: biochemical; settings: read-out: Anti-protein kinase activity (IC50) EGFR T790M /L858R
FLT1 = FLT1 (Homo sapiens, UniProt P17948); assay: Anti-protein kinase activity, FLT1; assay type: biochemical; settings: read-out: Anti-protein kinase activity (IC50) FLT1
Abl WT = Abl WT (Homo sapiens, UniProt P00519); assay: Anti-protein kinase activity, Abl WT; assay type: biochemical; settings: read-out: Anti-protein kinase activity (IC50) Abl WT
EGFR L858R = EGFR L858R (Homo sapiens, UniProt P00533, L858R); assay: Anti-protein kinase activity, EGFR L858R; assay type: biochemical; settings: read-out: Anti-protein kinase activity (IC50) EGFR L858R
EGFR WT = EGFR WT (Homo sapiens, UniProt P00533); assay: Anti-protein kinase activity, EGFR WT; assay type: biochemical; settings: for IC50: read-out: Anti-protein kinase activity (IC50) EGFR WT
Abl T315I = Abl T315I (Homo sapiens, UniProt P00519, T315I); assay: Anti-protein kinase activity, Abl T315I; assay type: biochemical; settings: read-out: Anti-protein kinase activity (IC50) Abl T315I

Sequence of FLT1 (P17948 27-1338): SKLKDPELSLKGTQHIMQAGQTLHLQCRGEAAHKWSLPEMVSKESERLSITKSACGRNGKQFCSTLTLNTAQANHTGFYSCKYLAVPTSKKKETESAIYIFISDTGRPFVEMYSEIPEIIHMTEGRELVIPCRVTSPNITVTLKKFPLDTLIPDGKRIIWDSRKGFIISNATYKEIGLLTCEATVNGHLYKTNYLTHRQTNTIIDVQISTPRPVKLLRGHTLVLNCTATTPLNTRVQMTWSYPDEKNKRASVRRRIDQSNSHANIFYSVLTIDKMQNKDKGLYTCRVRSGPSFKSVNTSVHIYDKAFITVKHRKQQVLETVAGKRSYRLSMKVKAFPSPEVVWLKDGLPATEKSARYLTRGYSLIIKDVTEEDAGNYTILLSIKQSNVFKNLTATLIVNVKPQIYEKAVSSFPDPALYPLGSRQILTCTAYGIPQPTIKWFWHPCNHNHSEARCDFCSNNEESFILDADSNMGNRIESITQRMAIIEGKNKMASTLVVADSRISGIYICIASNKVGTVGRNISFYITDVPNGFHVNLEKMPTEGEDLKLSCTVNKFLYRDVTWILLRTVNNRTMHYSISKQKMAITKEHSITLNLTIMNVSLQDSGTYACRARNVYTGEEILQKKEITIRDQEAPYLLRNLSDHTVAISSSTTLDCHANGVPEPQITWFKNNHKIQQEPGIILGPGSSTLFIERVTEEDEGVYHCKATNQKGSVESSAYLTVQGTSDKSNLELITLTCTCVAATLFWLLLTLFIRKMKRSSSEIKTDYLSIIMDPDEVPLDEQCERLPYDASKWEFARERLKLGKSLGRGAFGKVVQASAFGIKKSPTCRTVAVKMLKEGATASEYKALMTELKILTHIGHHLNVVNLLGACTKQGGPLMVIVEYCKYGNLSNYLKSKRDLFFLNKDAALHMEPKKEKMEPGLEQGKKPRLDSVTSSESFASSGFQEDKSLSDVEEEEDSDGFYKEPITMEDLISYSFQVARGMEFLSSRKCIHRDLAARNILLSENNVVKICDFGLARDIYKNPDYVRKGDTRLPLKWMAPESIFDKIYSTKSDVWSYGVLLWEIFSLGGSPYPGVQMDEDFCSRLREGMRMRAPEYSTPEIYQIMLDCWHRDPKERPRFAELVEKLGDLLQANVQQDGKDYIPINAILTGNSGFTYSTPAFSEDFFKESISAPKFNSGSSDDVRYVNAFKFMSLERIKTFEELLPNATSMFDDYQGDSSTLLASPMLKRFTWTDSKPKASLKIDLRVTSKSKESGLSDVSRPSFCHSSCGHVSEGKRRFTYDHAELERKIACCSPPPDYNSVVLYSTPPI
Sequence of c-Met (P08581 25-1390): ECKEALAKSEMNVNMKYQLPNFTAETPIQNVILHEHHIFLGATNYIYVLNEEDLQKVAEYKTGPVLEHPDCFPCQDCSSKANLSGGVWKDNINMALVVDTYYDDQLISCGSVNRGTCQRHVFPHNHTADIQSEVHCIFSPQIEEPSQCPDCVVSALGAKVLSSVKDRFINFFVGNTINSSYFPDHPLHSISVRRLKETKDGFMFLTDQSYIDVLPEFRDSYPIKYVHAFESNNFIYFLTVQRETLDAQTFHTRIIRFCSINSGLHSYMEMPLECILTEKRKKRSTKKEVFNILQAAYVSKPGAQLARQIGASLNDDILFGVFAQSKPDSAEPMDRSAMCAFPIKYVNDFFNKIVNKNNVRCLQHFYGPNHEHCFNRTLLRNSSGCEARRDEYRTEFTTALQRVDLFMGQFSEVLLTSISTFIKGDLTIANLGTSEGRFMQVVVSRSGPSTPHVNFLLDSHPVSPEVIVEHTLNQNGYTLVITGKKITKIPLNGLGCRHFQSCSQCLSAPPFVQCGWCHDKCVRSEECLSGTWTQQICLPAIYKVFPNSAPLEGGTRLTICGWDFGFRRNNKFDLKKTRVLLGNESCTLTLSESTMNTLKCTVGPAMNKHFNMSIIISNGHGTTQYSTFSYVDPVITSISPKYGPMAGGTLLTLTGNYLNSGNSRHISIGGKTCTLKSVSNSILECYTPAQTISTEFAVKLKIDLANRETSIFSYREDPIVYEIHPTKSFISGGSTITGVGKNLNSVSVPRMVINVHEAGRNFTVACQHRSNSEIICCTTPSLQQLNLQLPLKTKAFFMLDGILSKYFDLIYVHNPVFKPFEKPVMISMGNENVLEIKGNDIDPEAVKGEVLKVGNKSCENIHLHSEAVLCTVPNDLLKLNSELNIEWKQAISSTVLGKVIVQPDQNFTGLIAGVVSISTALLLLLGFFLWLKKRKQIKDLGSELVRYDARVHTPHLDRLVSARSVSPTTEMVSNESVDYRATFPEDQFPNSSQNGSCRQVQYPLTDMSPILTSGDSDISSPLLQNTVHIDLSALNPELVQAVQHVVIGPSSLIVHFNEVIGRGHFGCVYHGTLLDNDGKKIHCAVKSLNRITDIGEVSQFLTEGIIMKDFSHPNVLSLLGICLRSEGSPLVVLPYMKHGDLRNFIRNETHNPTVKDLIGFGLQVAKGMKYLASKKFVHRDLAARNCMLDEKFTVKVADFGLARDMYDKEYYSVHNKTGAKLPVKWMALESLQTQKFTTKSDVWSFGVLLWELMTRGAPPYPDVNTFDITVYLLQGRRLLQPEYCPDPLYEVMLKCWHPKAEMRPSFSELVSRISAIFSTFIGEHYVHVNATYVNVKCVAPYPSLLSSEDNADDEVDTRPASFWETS

Row | Molecule | inhibitory activity as tyrosine kinases inhibitor (tyrosine kinases) | IC50 (c-Met) [nM] | solubility in water (Solubility in water) | IC50 (EGFR T790M /L858R) [nM] | IC50 (FLT1) [nM] | IC50 (Abl WT) [nM] | IC50 (EGFR L858R) [nM] | IC50 (EGFR WT) [nM] | IC50 (Abl T315I) [nM] | percentage of inactivated c-Met (c-Met) [%] | inhibition of EGFR WT (in words) (EGFR WT) | percentage of inactivated EGFR WT (EGFR WT; 1 μM of compound used as inhibitor) [%] | anti-c-Met activity (in words) (c-Met)
1 | 2,6-di(thiazol-4-yl)pyridinophane [compound 5] | didn’t show any inhibitory activity |  |  |  |  |  |  |  |  |  |  |  | 
2 | 2,15-Diaza-2,15-diheptanoyl[3.3](2,2’)(4,4’-bithiazolophane) [compound 3] |  | > 1000 | only slightly soluble in water | > 1000 | > 1000 | > 1000 | > 1000 | > 1000 | > 1000 |  |  |  | 
3 | 2,15-diaza-2,15-bis(tert-butoxycarbonyl)[3.3](2,2’)(4,4’-bithiazolophane) [compound 1] |  | 603 | only slightly soluble in water | > 1000 | > 1000 | > 1000 | > 1000 | > 1000 | > 1000 | 59 | partial inhibition | 44 | 
4 | CC(C)COC(=O)N1Cc2nc(cs2)-c2csc(n2)CN(C(=O)OCC(C)C)Cc2nc(cs2)-c2csc(n2)C1 [compound 4, 2,15-Bis(isobutoxycarbonyl)-2,15-diaza[3.3](2,2’)(4,4’-bithiazolophane)] |  | > 1000 | only slightly soluble in water | > 1000 | > 1000 | > 1000 | > 1000 | > 1000 | > 1000 | 5 |  |  | showed anti-c-Met activity
5 | 2,15-diaza[3.3](2,2’)(4,4’-bithiazolophanium) dichloride [compound 2] |  | > 1000 | almost freely soluble in water | > 1000 | > 1000 | > 1000 | > 1000 | > 1000 | > 1000 | 33 |  |  | showed anti-c-Met activity
